Activity calls are given as the source filed them. No rule for the calls is given here.
How the values were obtained:
CCRF-CEM [1] = assay: Inhibition of RNA synthesis in human CCRF-CEM cells assessed as BrU-positive cells at IC50 after 24 hrs by propidium iodide staining-based flow cytometric analysis (reference value: 43.3%); assay type: functional; set-up: scale not given: the % may be the effect or the level left
CCRF-CEM [2] = assay: Inhibition of DNA synthesis in human CCRF-CEM cells assessed as BrdU-positive cells at IC50 after 24 hrs by propidium iodide staining-based flow cytometric analysis (reference value: 50.1%); assay type: functional; set-up: scale not given: the % may be the effect or the level left
CCRF-CEM [3] = assay: Cell cycle arrest in human CCRF-CEM cells assessed as accumulation at G2/M phase at IC50 after 24 hrs by propidium iodide staining-based flow cytometric analysis (reference value: 14.2%); assay type: functional
CCRF-CEM [4] = assay: Cell cycle arrest in human CCRF-CEM cells assessed as accumulation at S phase at IC50 after 24 hrs by propidium iodide staining-based flow cytometric analysis (reference value: 44.8%); assay type: functional
CCRF-CEM [5] = assay: Cell cycle arrest in human CCRF-CEM cells assessed as accumulation at G1 phase at IC50 after 24 hrs by propidium iodide staining-based flow cytometric analysis (reference value: 41%); assay type: functional
CCRF-CEM [6] = assay: Cell cycle arrest in human CCRF-CEM cells assessed as accumulation at sub-G1 phase at IC50 after 24 hrs by propidium iodide staining-based flow cytometric analysis (reference value: 9.6%); assay type: functional
[7] = Cytotoxicity against human HuH7 cells infected with Hepatitis C virus subtype 2a; assay type: cell-based, Huh-7
Hepatitis C virus [8] = assay: Antiviral activity against Hepatitis C virus subtype 2a infected in human HuH7 cells; assay type: functional, organism-based, Hepacivirus hominis; settings: genotype 2a, Huh-7
[9] = Cytotoxicity against human HuH7 cells infected with Hepatitis C virus subtype 1b; assay type: cell-based, Huh-7
Hepatitis C virus [10] = assay: Antiviral activity against Hepatitis C virus subtype 1b infected in human HuH7 cells; assay type: functional, organism-based, Hepacivirus hominis; settings: genotype 1b, Huh-7
Candida tropicalis = assay: Antifungal activity against Candida tropicalis after 48 hrs; assay type: functional, organism-based
Pichia kudriavzevii = assay: Antifungal activity against Candida crusei after 48 hrs; assay type: functional, organism-based
Candida parapsilosis = assay: Antifungal activity against Candida parapsilosis after 48 hrs; assay type: functional, organism-based
Candida albicans = assay: Antifungal activity against Candida albicans after 48 hrs; assay type: functional, organism-based
Pseudomonas aeruginosa [11] = assay: Antibacterial activity against multi-resistant Pseudomonas aeruginosa A/16575 after 24 hrs; assay type: functional, organism-based
Escherichia coli [12] = assay: Antibacterial activity against multi-resistant Escherichia coli C/16702 after 24 hrs; assay type: functional, organism-based
[13] = system: Staphylococcus haemolyticus; assay: Antibacterial activity against methicillin-resistant Staphylococcus haemolyticus A/16568 after 24 hrs; assay type: functional, organism-based
Staphylococcus aureus [14] = assay: Antibacterial activity against methicillin-resistant Staphylococcus aureus MRSA 4591 after 24 hrs; assay type: functional, organism-based
Pseudomonas aeruginosa [15] = assay: Antibacterial activity against Pseudomonas aeruginosa CCM 3955 after 24 hrs; assay type: functional, organism-based
Escherichia coli [16] = assay: Antibacterial activity against Escherichia coli CCM 3954 after 24 hrs; assay type: functional, organism-based
Staphylococcus aureus [17] = assay: Antibacterial activity against Staphylococcus aureus CCM 3953 after 24 hrs; assay type: functional, organism-based
Enterococcus faecalis = assay: Antibacterial activity against Enterococcus faecalis CCM 4224 after 24 hrs; assay type: functional, organism-based
[18] = Antiproliferative activity against human HeLaS3 cells after 72 hrs by XTT assay; assay type: functional, cell-based; settings: HeLa S3, 72 h
Procedure, shortened: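 Antiproliferative test on HL-60 promyelocytic leukemia and HeLa S3 cervical carcinoma cells growing in liquid suspension.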

MRC5 = assay: Cytostatic activity against human MRC5 cells after 72 hrs by MTT assay; assay type: ADME, cell-based; settings: MRC5, 72 h
Procedure, shortened: (§1)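 IC50 is the concentration that cuts cell growth by 50%, read by quantitative metabolic MTT staining after a 3-day treatment. The resistant sublines were made by raising the concentration of the cytotoxic drug step by step. CEM-DNR-bulk (daunorubicin-selected) stably overexpresses mrp-1. K562-TAX (paclitaxel-selected) expresses only mdr-1. HCT116p53−/− carries null p53 alleles. BJ and MRC-5 are nonmalignant fibroblasts.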

BJ = assay: Cytostatic activity against human BJ cells after 72 hrs by MTT assay; assay type: ADME, cell-based; procedure, shortened: as §1
HCT-116 = assay: Cytostatic activity against human HCT116 cells after 72 hrs by MTT assay; assay type: functional, cell-based; settings: HCT-116, 72 h; procedure, shortened: as §1
A549 = assay: Cytostatic activity against human A549 cells after 72 hrs by MTT assay; assay type: functional, cell-based; settings: A549, 72 h; procedure, shortened: as §1
K562 [19] = assay: Cytostatic activity against paclitaxel-resistant human K562 cells after 72 hrs by MTT assay; assay type: functional, cell-based; settings: K562, 72 h; procedure, shortened: as §1
K562 [20] = assay: Cytostatic activity against human K562 cells after 72 hrs by MTT assay; assay type: functional, cell-based; settings: K562, 72 h; procedure, shortened: as §1
[21] = Cytostatic activity against human CEM-DNR-bulk cells after 72 hrs by MTT assay; assay type: functional, cell-based; procedure, shortened: as §1
CCRF-CEM [22] = assay: Cytostatic activity against human CCRF-CEM cells after 72 hrs by MTT assay; assay type: functional, cell-based; procedure, shortened: as §1
CCRF-CEM [23] = assay: Mitotic arrest in human CCRF-CEM cells assessed as pH3Ser10-positive cells at IC50 after 24 hrs by propidium iodide staining-based flow cytometric analysis (reference value: 1.4%); assay type: functional

Nc1ncnc2c1c(-c1cccs1)cn2[C@@H]1O[C@H](CO)[C@@H](O)[C@H]1O
Activity (CCRF-CEM [1]): 15.2% | Activity (CCRF-CEM [2]): 52.4% | Activity (CCRF-CEM [3]): 10.1% | Activity (CCRF-CEM [4]): 39.2% | Activity (CCRF-CEM [5]): 50.6% | Activity (CCRF-CEM [6]): 18.6% | CC50 [7]: > 44000 nM | EC50 (Hepatitis C virus [8]): > 44000 nM | CC50 [9]: > 44000 nM | EC50 (Hepatitis C virus [10]): > 44000 nM | Activity (Candida tropicalis): inactive | Activity (Pichia kudriavzevii): inactive | Activity (Candida parapsilosis): inactive | Activity (Candida albicans): inactive | Activity (Pseudomonas aeruginosa [11]): inactive | Activity (Escherichia coli [12]): inactive | Activity [13]: inactive | Activity (Staphylococcus aureus [14]): inactive | Activity (Pseudomonas aeruginosa [15]): inactive | Activity (Escherichia coli [16]): inactive | Activity (Staphylococcus aureus [17]): inactive | Activity (Enterococcus faecalis): inactive | IC50 [18]: 20 nM | IC50 (MRC5): 39400 nM | IC50 (BJ): 65600 nM | IC50 (HCT-116): 10 nM | IC50 (A549): 40 nM | IC50 (K562 [19]): 20 nM | IC50 (K562 [20]): 30 nM | IC50 [21]: 170 nM | IC50 (CCRF-CEM [22]): 20 nM | Activity (CCRF-CEM [23]): 1.4%
